PAD4 inh – human PAD4 inhibitors, primary screen, biochemical, fluorescence polarization, 1536-well format. Protein-arginine deiminase type-4 (Homo sapiens), Q9UM07. recombinant PAD4, RCA probe fluorescence polarization. inhibition, % at 6.36 µM. 330,000 tested, 0.41% active;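 active means percent inhibition above a cutoff equal to the mean of all tested compounds plus 3 SD, cut at about 15% in these data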
Apaf-1 inh – inhibitors of human Apaf-1 apoptosome, primary screen, biochemical, DEVD-Rh110 fluorescence, uHTS | Apoptotic protease-activating factor 1 (Homo sapiens), O14727 | reconstituted apoptosome caspase-3 activity | inhibition, % at 20 µM | 330,000 tested, 0.71% active | AID 489030, 2010; active means inhibition of at least 40% at 20 µM
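detection = Rh110 fluorescence intensity | test system = biochemical Apaf-1 apoptosome reconstitution | also added = cytochrome c and DEVD-Rh110 substrate | schedule = 30 min plus 50 min, RT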
GSTO1 inh – inhibitors of recombinant GSTO1, primary screen, counter-screen for RBBP9 inhibitor project, biochemical, fluorescence polarization; Glutathione S-transferase omega-1 (Homo sapiens), P78417; activity-based probe fluorescence polarization; inhibition, % at 5.96 µM; 300,000 tested, 1.1% active;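 active means inhibition above the campaign mean inhibition plus 3 SD, cut at about 35% in these data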
Target sequence (P78417 whole entry, looked up): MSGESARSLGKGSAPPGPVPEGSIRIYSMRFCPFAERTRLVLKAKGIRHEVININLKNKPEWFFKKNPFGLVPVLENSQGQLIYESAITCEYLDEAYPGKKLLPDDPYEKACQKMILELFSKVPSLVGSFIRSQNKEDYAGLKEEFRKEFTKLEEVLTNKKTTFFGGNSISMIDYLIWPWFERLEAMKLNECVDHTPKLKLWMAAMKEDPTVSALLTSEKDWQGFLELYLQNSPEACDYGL
Fh CTSL1 inh – Fasciola hepatica cathepsin L1 inhibitors, primary screen, counter-screen for PFM18AAP inhibitor project, biochemical, QFRET, fluorogenic peptide substrate; recombinant F. hepatica cathepsin L1, Z-Leu-Arg-MCA fluorescence; inhibition, % at 5.96 µM; 300,000 tested, 0.49% active; AID 1906, 2009;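 active means inhibition above the mean of all tested compounds plus 3 SD, set per screening campaign, cut at about 17% in these data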
TDP2 inh – human TDP2 enzyme inhibitors, primary screen, biochemical, epi absorbance, recombinant enzyme; 370,000 tested, 0.34% active; T5PNP hydrolysis, p-nitrophenol absorbance 415 nm; AID 720702, 2013; Tyrosyl-DNA phosphodiesterase 2 (Homo sapiens), O95551; inhibition, % at 12.8 µM;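 active means inhibition above the mean of all tested compounds plus 3 SD, set per campaign, cut at about 25% in these data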
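Assay system: Recombinant human TDP2 | Quantity: 120 nM TDP2 per well | Incubation: 2 h at 37 °C | Signal: Epi absorbance | Evaluation: Percent inhibition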
GSTO1 confirm – GSTO1 inhibitor hit confirmation, counter-screen for RBBP9 inhibitor project, biochemical, fluorescence polarization, triplicate. shares compounds with GSTO1 inh. recombinant GSTO1, probe fluorescence polarization. inhibition, % at 5.96 µM. 2,400 tested, 54% active. AID 2176, 2009;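 active means inhibition above the primary screen's cutoff, its mean inhibition plus 3 SD, cut at about 35% in these data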;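 further: loss of polarization as inhibitors block binding of rhodamine sulfonate ester activity probe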
PAD4 confirm – human PAD4 inhibitors, confirmation, biochemical, fluorescence polarization | shares compounds with PAD4 inh | recombinant PAD4, RCA probe fluorescence polarization | inhibition, % at 6.36 µM | 1,200 tested, 28% active;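 active means mean inhibition across replicates above the hit cutoff set by the earlier primary screen, cut at about 15% in these data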;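 further: inhibitors block active-site labeling by the probe so polarization falls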
Apaf-1 inh conf2 – Apaf-1 inhibitors, single-dose retest, confirmation, biochemical, fluorescence, DEVD-Rh110, 20 µM. reconstituted apoptosome, caspase-3 DEVD-Rh110 fluorescence. 1,800 tested, 25% active. inhibition, % at 20 µM. shares compounds with Apaf-1 inh;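 active means mean inhibition of at least 40% at 20 µM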
Rh110 quench – Rh110 fluorescence interference by putative Apaf-1 inhibitors, confirmation, artefact control for Apaf-1 inhibitor project, biochemical, 20 µM; shares compounds with Apaf-1 inh; quenched caspase reaction; activation (fluorescence interference), % at 20 µM; 1,800 tested, under 10 active; AID 504615, 2011;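 active means signal rise of 40% or more at 20 µM, treated as a fluorescence artifact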
Fluor interf inh – fluorescence interference of Apaf-1 inhibitor hits, dose response, artefact control for Apaf-1 inhibitor project; shares compounds with Apaf-1 inh; fluorescence interference counterscreen, Apaf-1 assay format; IC50, µM; 460 tested, under 10 active; call rule not given here
Each line names hits and unclear results; the compound was inactive in the other large screens (follow-up assays come after a bar, where shown). Most compounds without a hit are left out; they make up all but 1.8% or so of the library.

CCOC(=O)C1=C(C)N(c2ccc(OC)cc2)C(=O)/C1=C\c1cccs1	none
O=S1(=O)N[C@H](Cc2ccccc2)COc2cc(N3CCCC3)ccc21	none (no result: PAD4 inh, Apaf-1 inh, GSTO1 inh, Fh CTSL1 inh)
CCc1ccc(C(=O)NC(=S)Nc2ccc(N3CCOCC3)cc2)cc1	none
N#CC1=C(N)Oc2n[nH]c(-c3ccccc3)c2C1c1cccnc1 (stereo not given)	none
Cc1ccc(C)c(S(=O)(=O)/N=C2\C=C(NS(=O)(=O)c3ccccc3)C(=O)c3ccccc32)c1	Apaf-1 inh 78, GSTO1 inh 82 | GSTO1 confirm 48 | Apaf-1 inh conf2 59 | Rh110 quench inactive
COc1ccc(-n2nc3ccc(N)cc3n2)cc1Cl	Apaf-1 inh 95, GSTO1 inh 53 | GSTO1 confirm 49 | Apaf-1 inh conf2 55 | Rh110 quench inactive | Fluor interf inh inactive
Cc1ccc(-n2nc3ccc(N)cc3n2)cc1Cl	Apaf-1 inh 96, GSTO1 inh 44 | GSTO1 confirm inactive | Apaf-1 inh conf2 47 | Rh110 quench inactive | Fluor interf inh inactive
COc1ccccc1NC1=C(N2CCCCC2)C(=O)c2ccccc2C1=O	PAD4 inh 38, Apaf-1 inh 95, GSTO1 inh 73, Fh CTSL1 inh 62 (no result: TDP2 inh) | GSTO1 confirm 54 | PAD4 confirm inactive | Apaf-1 inh conf2 95 | Rh110 quench inactive | Fluor interf inh inactive
CC(=O)Nc1ccc(NC(=O)CSc2nnc(-c3ccco3)o2)cc1	none
CN1CCc2cc3c(c4c2[C@H]1[C@H](O)c1ccccc1-4)OCO3	PAD4 inh 37, Apaf-1 inh 48, GSTO1 inh 69 | GSTO1 confirm inactive | PAD4 confirm 34 | Apaf-1 inh conf2 inactive | Rh110 quench inactive
O=C(O[C@H]1CC[C@@]23CCCN2C(=O)CCC[C@H]3C1)N1CCCC1	none (no result: PAD4 inh, Apaf-1 inh, GSTO1 inh, Fh CTSL1 inh)
C/C(=C\C(=O)c1ccc(Cl)cc1)Nc1ccc(N2CCOCC2)cc1	none
O=C(O)CC1S/C(=N/N=C/c2ccc(-c3ccc(Cl)cc3[N+](=O)[O-])o2)NC1=O (stereo not given)	Apaf-1 inh 52, GSTO1 inh 50 | GSTO1 confirm inactive | Apaf-1 inh conf2 inactive | Rh110 quench inactive
CC1=NN(c2ccc(C(=O)O)cc2)C(=O)/C1=C\c1ccc(OC(=O)c2cccs2)cc1	Apaf-1 inh 75, GSTO1 inh 55 | GSTO1 confirm inactive | Apaf-1 inh conf2 inactive | Rh110 quench inactive

Source: PubChem BioAssay (several laboratories)
